{"source": "ChEMBL document CHEMBL3853360", "about": "“Combined Interactions with I1-, I2-Imidazoline Binding Sites and α2-Adrenoceptors To Manage Opioid Addiction” (ACS Med Chem Lett, 2016)", "key": {"Mus musculus": {"test_system": "Mus musculus", "assay": "Reduction in morphine dependence acquisition in CD1 mouse assessed as inhibition of naloxone-precipitated forepaw tremor frequency at 5 to 10 mg/kg, ip administered 15 mins prior to each morphine challenge relative to control", "type": "functional", "procedure,_shortened": "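Mice received i.p. test compound (5 or 10 mg/kg) 15 min before each of repeated morphine injections, with vehicle and morphine-only controls. Withdrawal was then precipitated with naloxone. Jumping frequency and somatic signs (rearing, forepaw tremor, teeth chattering; summed frequency) were scored and compared with the morphine group. Data are mean ± SEM of 6–10 animals.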"}, "[1]": {"target": "T1, Alpha-2C adrenergic receptor (Homo sapiens, UniProt P18825)", "T1 sequence (P18825 whole entry)": "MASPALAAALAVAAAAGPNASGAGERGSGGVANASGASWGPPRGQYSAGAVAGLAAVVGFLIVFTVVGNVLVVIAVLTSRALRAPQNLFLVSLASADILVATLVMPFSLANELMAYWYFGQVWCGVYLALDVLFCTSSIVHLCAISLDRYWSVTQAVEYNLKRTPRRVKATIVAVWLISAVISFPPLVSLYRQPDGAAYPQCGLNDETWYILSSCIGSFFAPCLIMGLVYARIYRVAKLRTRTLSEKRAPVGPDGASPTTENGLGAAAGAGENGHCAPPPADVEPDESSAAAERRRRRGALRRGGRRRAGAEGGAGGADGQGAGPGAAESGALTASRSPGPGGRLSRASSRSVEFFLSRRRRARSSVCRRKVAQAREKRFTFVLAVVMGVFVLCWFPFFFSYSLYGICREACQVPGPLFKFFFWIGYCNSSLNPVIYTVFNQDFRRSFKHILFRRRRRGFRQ", "assay": "Agonist activity at human alpha2c-AR expressed in CHO cells assessed as rate of acidification after 240 mins by cytosensor microphysiometric analysis", "type": "cell-based", "procedure,_shortened": "(§1)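 Functional assay in CHO cells stably expressing a single human α2-AR subtype (α2A, α2B or α2C), read on a Cytosensor microphysiometer. Outputs are pEC50, intrinsic activity and, for antagonism, pKb. Intrinsic activity is expressed as a fraction of the full agonist (−)-noradrenaline, set at 1. Values are mean ± SEM of 3–5 separate experiments.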"}, "[2]": {"assay": "Reduction in morphine dependence expression in CD1 mouse assessed as inhibition of naloxone-precipitated forepaw tremor frequency at 10 mg/kg, ip administered acutely 15 mins prior to naloxone challenge relative to control", "type": "functional, organism-based"}, "[3]": {"target": "T2, Alpha-2B adrenergic receptor (Homo sapiens) (UniProt P18089)", "T2 sequence (whole entry)": "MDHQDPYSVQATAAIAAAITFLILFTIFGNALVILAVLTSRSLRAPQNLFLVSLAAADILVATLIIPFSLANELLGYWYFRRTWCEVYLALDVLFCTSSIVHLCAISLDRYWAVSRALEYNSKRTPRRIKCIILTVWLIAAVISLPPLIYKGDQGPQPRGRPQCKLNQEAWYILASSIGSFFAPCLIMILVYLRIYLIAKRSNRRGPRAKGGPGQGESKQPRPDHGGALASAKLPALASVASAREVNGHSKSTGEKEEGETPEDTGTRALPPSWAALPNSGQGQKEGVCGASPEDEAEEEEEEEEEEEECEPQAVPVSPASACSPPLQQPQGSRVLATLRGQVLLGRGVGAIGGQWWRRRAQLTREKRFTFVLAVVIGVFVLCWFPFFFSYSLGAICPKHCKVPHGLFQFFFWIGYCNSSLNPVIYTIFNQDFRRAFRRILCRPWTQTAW", "assay": "Agonist activity at human alpha2b-AR expressed in CHO cells assessed as rate of acidification after 240 mins by cytosensor microphysiometric analysis relative to (-)-noradrenaline", "type": "cell-based", "procedure,_shortened": "as §1"}, "[4]": {"target": "T3, Alpha-2B adrenergic receptor (Homo sapiens, UniProt P18089)", "T3 sequence (P18089 whole entry)": "T2 sequence (whole entry)", "assay": "Agonist activity at human alpha2b-AR expressed in CHO cells assessed as rate of acidification after 240 mins by cytosensor microphysiometric analysis", "type": "cell-based", "procedure,_shortened": "as §1"}, "[5]": {"target": "T4, Alpha-2C adrenergic receptor (Homo sapiens) (UniProt P18825)", "T4 sequence (whole entry)": "T1 sequence (P18825 whole entry)", "assay": "Agonist activity at human alpha2c-AR expressed in CHO cells assessed as rate of acidification after 240 mins by cytosensor microphysiometric analysis relative to (-)-noradrenaline", "type": "cell-based", "procedure,_shortened": "as §1"}, "[6]": {"assay": "Reduction in morphine dependence expression in CD1 mouse assessed as inhibition of naloxone-precipitated teeth chattering frequency at 5 mg/kg, ip administered acutely 15 mins prior to naloxone challenge relative to control", "type": "functional, organism-based"}, "[7]": {"assay": "Reduction in morphine dependence expression in CD1 mouse assessed as inhibition of naloxone-precipitated forepaw tremor frequency at 5 mg/kg, ip administered acutely 15 mins prior to naloxone challenge relative to control", "type": "functional, organism-based"}, "[8]": {"assay": "Reduction in morphine dependence expression in CD1 mouse assessed as inhibition of naloxone-precipitated teeth chattering frequency at 10 mg/kg, ip administered acutely 15 mins prior to naloxone challenge relative to control", "type": "functional, organism-based"}, "[9]": {"assay": "Reduction in morphine dependence expression in CD1 mouse assessed as inhibition of naloxone-precipitated rearing frequency at 10 mg/kg, ip administered acutely 15 mins prior to naloxone challenge relative to control", "type": "functional, organism-based"}, "[10]": {"assay": "Reduction in morphine dependence expression in CD1 mouse assessed as inhibition of naloxone-precipitated rearing frequency at 5 mg/kg, ip administered acutely 15 mins prior to naloxone challenge relative to control", "type": "functional, organism-based"}, "Nischarin": {"target": "Nischarin (Rattus norvegicus, UniProt Q4G017)", "sequence (Q4G017 whole entry)": "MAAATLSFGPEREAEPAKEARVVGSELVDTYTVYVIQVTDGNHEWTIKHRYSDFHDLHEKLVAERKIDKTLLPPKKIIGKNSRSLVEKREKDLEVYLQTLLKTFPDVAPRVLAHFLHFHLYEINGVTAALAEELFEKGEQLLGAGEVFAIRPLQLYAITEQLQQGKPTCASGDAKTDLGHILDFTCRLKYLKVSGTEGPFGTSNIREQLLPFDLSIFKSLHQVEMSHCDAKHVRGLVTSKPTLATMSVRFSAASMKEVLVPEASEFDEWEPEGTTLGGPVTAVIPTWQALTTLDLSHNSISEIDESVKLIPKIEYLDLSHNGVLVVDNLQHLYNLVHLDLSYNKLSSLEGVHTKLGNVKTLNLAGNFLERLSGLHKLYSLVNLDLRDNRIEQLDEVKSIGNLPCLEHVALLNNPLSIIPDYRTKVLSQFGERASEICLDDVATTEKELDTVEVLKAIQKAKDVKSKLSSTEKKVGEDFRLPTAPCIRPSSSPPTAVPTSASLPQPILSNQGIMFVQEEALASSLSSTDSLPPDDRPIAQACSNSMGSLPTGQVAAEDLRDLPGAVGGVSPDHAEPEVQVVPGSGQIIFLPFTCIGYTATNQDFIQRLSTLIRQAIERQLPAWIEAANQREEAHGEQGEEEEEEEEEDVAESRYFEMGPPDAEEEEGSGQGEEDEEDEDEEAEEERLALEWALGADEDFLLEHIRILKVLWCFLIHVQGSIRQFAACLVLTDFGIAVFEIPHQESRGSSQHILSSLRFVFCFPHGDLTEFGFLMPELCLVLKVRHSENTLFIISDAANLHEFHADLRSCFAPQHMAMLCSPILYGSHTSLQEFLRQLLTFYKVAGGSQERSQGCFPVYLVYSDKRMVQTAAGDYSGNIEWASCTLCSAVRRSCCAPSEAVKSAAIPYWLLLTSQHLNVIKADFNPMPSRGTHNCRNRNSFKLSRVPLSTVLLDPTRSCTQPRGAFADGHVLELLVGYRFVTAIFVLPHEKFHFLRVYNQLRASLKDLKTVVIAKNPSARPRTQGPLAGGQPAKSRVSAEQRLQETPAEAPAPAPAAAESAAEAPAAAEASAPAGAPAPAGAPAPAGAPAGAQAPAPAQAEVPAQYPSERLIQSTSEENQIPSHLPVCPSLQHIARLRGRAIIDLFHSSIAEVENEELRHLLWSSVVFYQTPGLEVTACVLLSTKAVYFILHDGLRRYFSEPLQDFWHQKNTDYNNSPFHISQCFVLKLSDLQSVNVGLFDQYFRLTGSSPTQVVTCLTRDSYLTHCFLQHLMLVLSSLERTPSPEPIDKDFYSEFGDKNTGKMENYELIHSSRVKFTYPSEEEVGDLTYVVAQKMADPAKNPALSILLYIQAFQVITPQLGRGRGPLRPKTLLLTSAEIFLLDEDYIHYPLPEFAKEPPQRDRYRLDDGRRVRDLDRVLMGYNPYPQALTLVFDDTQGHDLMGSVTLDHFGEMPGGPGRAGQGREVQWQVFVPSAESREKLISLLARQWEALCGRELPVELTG", "assay": "Displacement of [125I]-p-iodoclonidine from I1 receptor imidazoline binding site in Sprague-Dawley rat kidney cell membranes after 30 mins by liquid scintillation counting", "procedure,_shortened": "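Radioligand competition binding with pKi determined by displacement. I1 sites: [125I]-p-iodoclonidine on rat kidney membranes. I2 sites: [3H]-2-BFI on rat brain membranes. α2-ARs: [3H]-RX821002 on rat brain membranes.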"}}, "note": "pEC50, pKi: −log10 of the molar value."}
{"molecule": "Cc1ccccc1NCC1=NCCN1", "values": [{"measurement": "inhibition (INH)", "setting": "Mus musculus", "result": 80, "unit": "%"}, {"measurement": "pEC50", "setting": "[1]", "result": 7.66}, {"measurement": "inhibition", "setting": "[2]", "result": 93, "unit": "%"}, {"measurement": "Intrinsic activity", "setting": "[3]", "result": 0.4}, {"measurement": "pEC50", "setting": "[4]", "result": 5.50}, {"measurement": "Intrinsic activity", "setting": "[5]", "result": 0.8}, {"measurement": "inhibition", "setting": "[6]", "result": 86, "unit": "%"}, {"measurement": "inhibition", "setting": "[7]", "result": 86, "unit": "%"}, {"measurement": "inhibition", "setting": "[8]", "result": 93, "unit": "%"}, {"measurement": "inhibition", "setting": "[9]", "result": 93, "unit": "%"}, {"measurement": "inhibition", "setting": "[10]", "result": 86, "unit": "%"}, {"measurement": "pKi", "setting": "Nischarin", "result": 8.70}]}
